According to ChEMBL document CHEMBL4229342, “Synthesis of novel proxyphylline derivatives with dual Anti-Candida albicans and anticancer activity” (Eur J Med Chem, 2018):

Legend:
Type in all cases: functional
CCRF-CEM [1] = assay: Antiproliferative activity against human CCRF-CEM cells assessed as cell viability at 25 uM after 72 hrs by MTT assay; conditions: read-out: Activity
Outline: (§1)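 MTT viability assay in CCRF-CEM and MCF-7 cells after 72 h exposure at 25, 50, 100 and 200 µM. Results are relative to control cells without inhibitor in 0.5% DMSO. Done in triplicate; values are means ± SD of three independent experiments.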

CCRF-CEM [2] = assay: Antiproliferative activity against human CCRF-CEM cells assessed as cell viability at 50 uM after 72 hrs by MTT assay; conditions: read-out: Activity; outline: as §1
CCRF-CEM [3] = assay: Antiproliferative activity against human CCRF-CEM cells assessed as cell viability at 100 uM after 72 hrs by MTT assay; conditions: read-out: Activity; outline: as §1
CCRF-CEM [4] = assay: Antiproliferative activity against human CCRF-CEM cells assessed as cell viability at 200 uM after 72 hrs by MTT assay; conditions: read-out: Activity; outline: as §1
MCF7 [5] = assay: Antiproliferative activity against human MCF7 cells assessed as cell viability at 25 uM after 72 hrs by MTT assay; conditions: MCF7, 72 h, read-out: Activity; outline: as §1
MCF7 [6] = assay: Antiproliferative activity against human MCF7 cells assessed as cell viability at 50 uM after 72 hrs by MTT assay; conditions: MCF7, 72 h, read-out: Activity; outline: as §1
MCF7 [7] = assay: Antiproliferative activity against human MCF7 cells assessed as cell viability at 100 uM after 72 hrs by MTT assay; conditions: MCF7, 72 h, read-out: Activity; outline: as §1
MCF7 [8] = assay: Antiproliferative activity against human MCF7 cells assessed as cell viability at 200 uM after 72 hrs by MTT assay; conditions: MCF7, 72 h, read-out: Activity; outline: as §1
Candida albicans [9] = assay: Growth inhibition of Candida albicans ATCC 90028 at 16 ug/ml incubated for 18 hrs at 35 degC by broth microdilution method relative to control; conditions: ATCC 90028, 18 h, read-out: GI
Candida albicans [10] = assay: Growth inhibition of Candida albicans ATCC 90028 at 16 ug/ml incubated for 48 hrs at 35 degC by broth microdilution method relative to control; conditions: ATCC 90028, 48 h, read-out: GI
Candida albicans [11] = assay: Growth inhibition of Candida albicans ATCC 90028 at 8 ug/ml incubated for 18 hrs at 35 degC by broth microdilution method relative to control; conditions: ATCC 90028, 18 h, read-out: GI
Candida albicans [12] = assay: Growth inhibition of Candida albicans ATCC 90028 at 8 ug/ml incubated for 48 hrs at 35 degC by broth microdilution method relative to control; conditions: ATCC 90028, 48 h, read-out: GI
Candida albicans [13] = assay: Growth inhibition of Candida albicans ATCC 90028 at 4 ug/ml incubated for 18 hrs at 35 degC by broth microdilution method relative to control; conditions: ATCC 90028, 18 h, read-out: GI
Candida albicans [14] = assay: Growth inhibition of Candida albicans ATCC 90028 at 8 ug/ml incubated for 4 hrs at 35 degC by broth microdilution method relative to control; conditions: ATCC 90028, 4 h, read-out: GI
Candida albicans [15] = assay: Growth inhibition of Candida albicans ATCC 90028 at 2 ug/ml incubated for 18 hrs at 35 degC by broth microdilution method relative to control; conditions: ATCC 90028, 18 h, read-out: GI
Candida albicans [16] = assay: Growth inhibition of Candida albicans ATCC 90028 at 2 ug/ml incubated for 4 hrs at 35 degC by broth microdilution method relative to control; conditions: ATCC 90028, 4 h, read-out: GI
Candida albicans [17] = assay: Growth inhibition of Candida albicans ATCC 90028 at 1 ug/ml incubated for 18 hrs at 35 degC by broth microdilution method relative to control; conditions: ATCC 90028, 18 h, read-out: GI
Candida albicans [18] = assay: Growth inhibition of Candida albicans ATCC 90028 at 1 ug/ml incubated for 4 hrs at 35 degC by broth microdilution method relative to control; conditions: ATCC 90028, 4 h, read-out: GI
Candida albicans [19] = assay: Growth inhibition of Candida albicans ATCC 90028 at 0.5 ug/ml incubated for 18 hrs at 35 degC by broth microdilution method relative to control; conditions: ATCC 90028, 18 h, read-out: GI
Candida albicans [20] = assay: Growth inhibition of Candida albicans ATCC 90028 at 0.5 ug/ml incubated for 4 hrs at 35 degC by broth microdilution method relative to control; conditions: ATCC 90028, 4 h, read-out: GI
Candida albicans [21] = assay: Growth inhibition of Candida albicans ATCC 90028 at 0.25 ug/ml incubated for 18 hrs at 35 degC by broth microdilution method relative to control; conditions: ATCC 90028, 18 h, read-out: GI
Candida albicans [22] = assay: Growth inhibition of Candida albicans ATCC 90028 at 0.25 ug/ml incubated for 4 hrs at 35 degC by broth microdilution method relative to control; conditions: ATCC 90028, 4 h, read-out: GI
Candida albicans [23] = assay: Growth inhibition of Candida albicans ATCC 90028 at 0.125 ug/ml incubated for 18 hrs at 35 degC by broth microdilution method relative to control; conditions: ATCC 90028, 18 h, read-out: GI
Candida albicans [24] = assay: Growth inhibition of Candida albicans ATCC 90028 at 0.125 ug/ml incubated for 4 hrs at 35 degC by broth microdilution method relative to control; conditions: ATCC 90028, 4 h, read-out: GI
Candida albicans [25] = assay: Growth inhibition of Candida albicans ATCC 90028 at 0.0625 ug/ml incubated for 18 hrs at 35 degC by broth microdilution method relative to control; conditions: ATCC 90028, 18 h, read-out: GI
Candida albicans [26] = assay: Growth inhibition of Candida albicans ATCC 90028 at 0.0625 ug/ml incubated for 4 hrs at 35 degC by broth microdilution method relative to control; conditions: ATCC 90028, 4 h, read-out: GI
Candida albicans [27] = assay: Growth inhibition of Candida albicans ATCC 90028 at 0.0313 ug/ml incubated for 18 hrs at 35 degC by broth microdilution method relative to control; conditions: ATCC 90028, 18 h, read-out: GI
Candida albicans [28] = assay: Growth inhibition of Candida albicans ATCC 90028 at 0.0313 ug/ml incubated for 4 hrs at 35 degC by broth microdilution method relative to control; conditions: ATCC 90028, 4 h, read-out: GI
Candida albicans [29] = assay: Fungicidal activity against Candida albicans ATCC 90028 assessed as log reduction in cell viability at 16 ug/ml after 48 hrs at 35 degC
Outline: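 MFC assay on C. albicans ATCC 90028 following M27-A3, at the molar equivalent of 16 µg/mL. CFU of treated cells were compared with CFU of the untreated inoculum. Activity is given as lg R = lg CFU/mL control − lg CFU/mL treated, and lg R ≥3 was defined as fungicidal. Values are means of two independent experiments.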

| Structure (SMILES) | viability at 25 µM (CCRF-CEM [1]) | viability at 50 µM (CCRF-CEM [2]) | viability at 100 µM (CCRF-CEM [3]) | viability at 200 µM (CCRF-CEM [4]) | viability at 25 µM (MCF7 [5]) | viability at 50 µM (MCF7 [6]) | viability at 100 µM (MCF7 [7]) | viability at 200 µM (MCF7 [8]) | inhibition of growth at 16 µg/mL (Candida albicans [9]) | inhibition of growth at 16 µg/mL (Candida albicans [10]) | inhibition of growth at 8 µg/mL (Candida albicans [11]) | inhibition of growth at 8 µg/mL (Candida albicans [12]) | inhibition of growth at 4 µg/mL (Candida albicans [13]) | inhibition of growth at 8 µg/mL (Candida albicans [14]) | inhibition of growth at 2 µg/mL (Candida albicans [15]) | inhibition of growth at 2 µg/mL (Candida albicans [16]) | inhibition of growth at 1 µg/mL (Candida albicans [17]) | inhibition of growth at 1 µg/mL (Candida albicans [18]) | inhibition of growth at 0.5 µg/mL (Candida albicans [19]) | inhibition of growth at 0.5 µg/mL (Candida albicans [20]) | also measured |
| --- | --- | --- | --- | --- | --- | --- | --- | --- | --- | --- | --- | --- | --- | --- | --- | --- | --- | --- | --- | --- | --- |
| COC(C(=O)OC(C)Cn1cnc2c1c(=O)n(C)c(=O)n2C)c1cccc2ccccc12 (stereo unspecified) | 96.6% | 87.9% | 51.4% | 34.6% | 92.6% | 87.7% | 83.3% | 76.9% | 99.8% | 99.4% | 100% | 99.6% | 99.5% | 99% | 99.9% | 99.3% | 100% | 99.3% | 100% | 99.1% | inhibition of growth at 0.25 µg/mL (Candida albicans [21]): 99.9%; inhibition of growth at 0.25 µg/mL (Candida albicans [22]): 98.9%; inhibition of growth at 0.125 µg/mL (Candida albicans [23]): 100%; inhibition of growth at 0.125 µg/mL (Candida albicans [24]): 100%; inhibition of growth at 0.0625 µg/mL (Candida albicans [25]): 100%; inhibition of growth at 0.0625 µg/mL (Candida albicans [26]): 100%; inhibition of growth at 0.0313 µg/mL (Candida albicans [27]): 100%; inhibition of growth at 0.0313 µg/mL (Candida albicans [28]): 99.5%; log(activity) (Candida albicans [29]): 0.5 |
| CC(Cn1cnc2c1c(=O)n(C)c(=O)n2C)OC(=O)CC(=O)c1ccc(F)cc1 (stereo unspecified) | 83.5% | 51.1% | 43.8% | 20.1% | 88.5% | 77.9% | 83.8% | 76.8% | 100% | 99.7% | 99.8% | 99.3% | 100% | 99.4% | 100% | 99.3% | 100% | 100% | 99.7% | 99.3% | inhibition of growth at 0.25 µg/mL (Candida albicans [21]): 99.7%; inhibition of growth at 0.25 µg/mL (Candida albicans [22]): 99.3%; inhibition of growth at 0.125 µg/mL (Candida albicans [23]): 99.8%; inhibition of growth at 0.125 µg/mL (Candida albicans [24]): 99.5%; inhibition of growth at 0.0625 µg/mL (Candida albicans [25]): 99.9%; inhibition of growth at 0.0625 µg/mL (Candida albicans [26]): 99.3%; inhibition of growth at 0.0313 µg/mL (Candida albicans [27]): 99.7%; inhibition of growth at 0.0313 µg/mL (Candida albicans [28]): 98.9%; log(activity) (Candida albicans [29]): 0.9 |
| CC(Cn1cnc2c1c(=O)n(C)c(=O)n2C)OC(=O)C(c1ccccc1)c1ccccc1 (stereo unspecified) | 84.8% | 33.1% | 30.5% | 2.5% | 89.5% | 75.2% | 67.3% | 43.5% | 99.9% | 99.1% | 99.9% | 99.1% | 100% | 99.2% | 99.8% | 99.2% | 99.6% | 99.4% | 99.6% | 99.1% | inhibition of growth at 0.25 µg/mL (Candida albicans [21]): 99.3%; inhibition of growth at 0.25 µg/mL (Candida albicans [22]): 99.1%; inhibition of growth at 0.125 µg/mL (Candida albicans [23]): 100%; inhibition of growth at 0.125 µg/mL (Candida albicans [24]): 99.8%; inhibition of growth at 0.0625 µg/mL (Candida albicans [25]): 100%; inhibition of growth at 0.0625 µg/mL (Candida albicans [26]): 99.3%; inhibition of growth at 0.0313 µg/mL (Candida albicans [27]): 100%; inhibition of growth at 0.0313 µg/mL (Candida albicans [28]): 99.9%; log(activity) (Candida albicans [29]): 0.1 |
| CC(Cn1cnc2c1c(=O)n(C)c(=O)n2C)OCc1cn(-c2cccc3ccccc23)nn1 (stereo unspecified) | 90% | 67.7% | 34.2% | 4.1% | 93.5% | 91.9% | 93.3% | 77% | 99.6% | 99.1% | 99.9% | 99.6% | 99.8% | 99.6% | 99.8% | 99.2% | 99.7% | 99.5% | 99.7% | 99.3% | inhibition of growth at 0.25 µg/mL (Candida albicans [21]): 99.8%; inhibition of growth at 0.25 µg/mL (Candida albicans [22]): 99.5%; inhibition of growth at 0.125 µg/mL (Candida albicans [23]): 100%; inhibition of growth at 0.125 µg/mL (Candida albicans [24]): 99.7%; inhibition of growth at 0.0625 µg/mL (Candida albicans [25]): 100%; inhibition of growth at 0.0625 µg/mL (Candida albicans [26]): 99.8%; inhibition of growth at 0.0313 µg/mL (Candida albicans [27]): 99.9%; inhibition of growth at 0.0313 µg/mL (Candida albicans [28]): 99.1%; log(activity) (Candida albicans [29]): 0.5 |
